The source made the active and inactive calls. The rule behind the calls is not given here.
What was measured:
RXF 393 = assay: Cytotoxicity against human RXF393 cells assessed as cell growth at 5 uM by SRB assay; type: functional; settings: read-out: Activity
SN12C = assay: Cytotoxicity against human SN12C cells assessed as cell growth at 5 uM by SRB assay; type: functional; settings: read-out: Activity
BT-549 [1] = assay: Cytotoxicity against human BT549 cells assessed as cell growth at 0.5 uM by SRB assay; type: functional; settings: read-out: Activity
PC-3 [2] = assay: Cytotoxicity against human PC3 cells assessed as cell growth at 0.005 uM by SRB assay; type: functional; settings: read-out: Activity
HCT-116 = assay: Cytotoxicity against human HCT116 cells assessed as cell growth at 50 uM by SRB assay; type: functional; settings: read-out: Activity
Method in brief: (§1)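 Measured in the NCI-60 human tumour cell line panel using five-dose testing. Growth was recorded at each dose for each cell line, and a GI50 was derived for each line.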

SK-MEL-28 = assay: Cytotoxicity against human SK-MEL-28 cells assessed as cell growth at 0.5 uM by SRB assay; type: functional; settings: read-out: Activity
UACC-62 = assay: Cytotoxicity against human UACC62 cells assessed as cell growth at 0.5 uM by SRB assay; type: functional; settings: read-out: Activity
HOP-92 = assay: Cytotoxicity against human HOP92 cells by SRB assay; type: functional; method in brief: as §1
LOX IMVI = assay: Cytotoxicity against human LOXIMVI cells assessed as cell growth at 0.5 uM by SRB assay; type: functional; settings: read-out: Activity
NCI-H322M [3] = assay: Cytotoxicity against human NCI-H322M cells by SRB assay; type: functional
Method in brief: (§2)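 NCI-60 panel screen; 5-dose testing giving GI50 per cell line, plus a single 10 µM one-dose test. Method details not given beyond the NCI screen.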

KM12 [4] = assay: Cytotoxicity against human KM12 cells assessed as cell growth at 0.05 uM by SRB assay; type: functional; settings: read-out: Activity
A498 = assay: Cytotoxicity against human A498 cells assessed as cell growth at 0.5 uM by SRB assay; type: functional; settings: read-out: Activity
IGROV-1 [5] = assay: Cytotoxicity against human IGROV1 cells assessed as cell growth at 0.5 uM by SRB assay; type: functional; settings: read-out: Activity; method in brief: as §1
HCC 2998 = assay: Cytotoxicity against human HCC2998 cells assessed as cell growth at 5 uM by SRB assay; type: functional; settings: read-out: Activity; method in brief: as §1
SK-MEL-2 = assay: Cytotoxicity against human SK-MEL-2 cells assessed as cell growth at 0.5 uM by SRB assay; type: functional; settings: read-out: Activity
786-0 = assay: Cytotoxicity against human 786-0 cells assessed as cell growth at 0.05 uM by SRB assay; type: functional; settings: read-out: Activity
NCI-H460 = assay: Cytotoxicity against human NCI-H460 cells assessed as cell growth at 0.05 uM by SRB assay; type: functional; settings: read-out: Activity
MDA-MB-231 = assay: Cytotoxicity against human MDA-MB-231/ATCC cells assessed as cell growth at 0.05 uM by SRB assay; type: functional; settings: read-out: Activity
IGROV-1 [6] = assay: Cytotoxicity against human IGROV1 cells assessed as cell growth at 0.05 uM by SRB assay; type: functional; settings: read-out: Activity; method in brief: as §1
PC-3 [7] = assay: Cytotoxicity against human PC3 cells by SRB assay; type: functional; method in brief: as §2
RPMI-8226 = assay: Cytotoxicity against human RPMI8226 cells assessed as cell growth at 0.5 uM by SRB assay; type: functional; settings: read-out: Activity
M14 = assay: Cytotoxicity against human M14 cells assessed as cell growth at 50 uM by SRB assay; type: functional; settings: read-out: Activity
SF-268 [8] = assay: Cytotoxicity against human SF268 cells assessed as cell growth at 0.005 uM by SRB assay; type: functional; settings: read-out: Activity
HCT-15 = assay: Cytotoxicity against human HCT15 cells assessed as cell growth at 0.005 uM by SRB assay; type: functional; settings: read-out: Activity; method in brief: as §1
OVCAR-5 [9] = assay: Cytotoxicity against human OVCAR5 cells assessed as cell growth at 5 uM by SRB assay; type: functional; settings: read-out: Activity
SR = assay: Cytotoxicity against human SR cells assessed as cell growth at 0.5 uM by SRB assay; type: functional; settings: read-out: Activity
DU-145 = assay: Cytotoxicity against human DU145 cells assessed as cell growth at 0.05 uM by SRB assay; type: functional; settings: read-out: Activity; method in brief: as §1
COLO 205 [10] = assay: Cytotoxicity against human COLO205 cells assessed as cell growth at 50 uM by SRB assay; type: functional; settings: read-out: Activity
K562 = assay: Induction of DNA double strand breaks in human K562 cells assessed as increase in gamma-H2AX level at 25 uM after 4 hrs by chemiluminescence analysis; type: functional, cell-based
Method in brief: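 K562 cells (3.4 × 10^5/mL) exposed 4 h at 37 °C to 25 µM drug or DMSO. Lysed in Tris pH 6.7/SDS buffer; 50 µg protein on 14% SDS-PAGE, PVDF blot. Rabbit anti-γH2AX (1:1000, overnight), GAPDH loading control, HRP secondary. Chemiluminescence imaged by CCD.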

BT-549 [11] = assay: Cytotoxicity against human BT549 cells assessed as cell growth at 0.05 uM by SRB assay; type: functional; settings: read-out: Activity
SK-MEL-5 = assay: Cytotoxicity against human SK-MEL-5 cells assessed as cell growth at 0.05 uM by SRB assay; type: functional; settings: read-out: Activity
A549 = assay: Cytotoxicity against human A549/ATCC cells assessed as cell growth at 50 uM by SRB assay; type: functional; settings: read-out: Activity
NCI-H322M [12] = assay: Cytotoxicity against human NCI-H322M cells assessed as cell growth at 0.5 uM by SRB assay; type: functional; settings: read-out: Activity
T47D = assay: Cytotoxicity against human T47D cells assessed as cell growth at 5 uM by SRB assay; type: functional; settings: read-out: Activity
SF-268 [13] = assay: Cytotoxicity against human SF268 cells assessed as cell growth at 5 uM by SRB assay; type: functional; settings: read-out: Activity
OVCAR-8 = assay: Cytotoxicity against human OVCAR8 cells assessed as cell growth at 0.05 uM by SRB assay; type: functional; settings: read-out: Activity
SF-539 = assay: Cytotoxicity against human SF539 cells assessed as cell growth at 0.005 uM by SRB assay; type: functional; settings: read-out: Activity
OVCAR-5 [14] = assay: Cytotoxicity against human OVCAR5 cells assessed as cell growth at 50 uM by SRB assay; type: functional; settings: read-out: Activity
HL-60(TB) = assay: Cytotoxicity against human HL-60(TB) cells assessed as cell growth at 0.005 uM by SRB assay; type: functional; settings: read-out: Activity; method in brief: as §1
KM12 [15] = assay: Cytotoxicity against human KM12 cells assessed as cell growth at 0.005 uM by SRB assay; type: functional; settings: read-out: Activity
COLO 205 [16] = assay: Cytotoxicity against human COLO205 cells assessed as cell growth at 0.5 uM by SRB assay; type: functional; settings: read-out: Activity
SF-295 = assay: Cytotoxicity against human SF295 cells assessed as cell growth at 0.005 uM by SRB assay; type: functional; settings: read-out: Activity
UO-31 = assay: Cytotoxicity against human UO31 cells assessed as cell growth at 0.005 uM by SRB assay; type: functional; settings: read-out: Activity
[17] = read-out: LC50 (the source's name)
[18] = read-out: pLC50 (the source's name) (converted)

## COc1cc([C@@H]2c3cc4c(cc3[C@@H](NC(=O)CN3CCN(CCCCCCN5CCN(CC(=O)N[C@@H]6c7cc8c(cc7[C@@H](c7cc(OC)c(O)c(OC)c7)[C@H]7C(=O)OC[C@@H]76)OCO8)CC5)CC3)[C@H]3COC(=O)[C@H]23)OCO4)cc(OC)c1O
RXF 393
  growth at 5 µM: 66%
SN12C
  growth at 5 µM: 11%
BT-549 [1]
  growth at 0.5 µM: 62%
PC-3 [2]
  growth at 0.005 µM: 93%
HCT-116
  growth at 50 µM: 2%
SK-MEL-28
  growth at 0.5 µM: 91%
UACC-62
  growth at 0.5 µM: 70%
HOP-92; read-out: GI50
  GI50: 1.55 µM
HOP-92; [17]
  CC50: > 50 µM
HOP-92; read-out: TGI
  TGI: > 50 µM
HOP-92; read-out: pGI50 (converted)
  GI50: 1.55 µM
HOP-92; [18]
  CC50: > 50.1 µM
HOP-92; read-out: pTGI (converted)
  TGI: > 50.1 µM
LOX IMVI
  growth at 0.5 µM: 61%
NCI-H322M [3]; read-out: GI50
  GI50: 30.7 µM
NCI-H322M [3]; [17]
  CC50: > 50 µM
NCI-H322M [3]; read-out: TGI
  TGI: > 50 µM
NCI-H322M [3]; read-out: pGI50 (converted)
  GI50: 30.9 µM
NCI-H322M [3]; [18]
  CC50: > 50.1 µM
NCI-H322M [3]; read-out: pTGI (converted)
  TGI: > 50.1 µM
KM12 [4]
  growth at 0.05 µM: 103%
A498
  growth at 0.5 µM: 78%
IGROV-1 [5]
  growth at 0.5 µM: 89%
HCC 2998
  growth at 5 µM: 73%
SK-MEL-2
  growth at 0.5 µM: 105%
786-0
  growth at 0.05 µM: 96%
NCI-H460
  growth at 0.05 µM: 89%
MDA-MB-231
  growth at 0.05 µM: 94%
IGROV-1 [6]
  growth at 0.05 µM: 105%
PC-3 [7]; read-out: GI50
  GI50: 6.87 µM
PC-3 [7]; [17]
  CC50: > 50 µM
PC-3 [7]; read-out: TGI
  TGI: > 50 µM
PC-3 [7]; read-out: pGI50 (converted)
  GI50: 6.92 µM
PC-3 [7]; [18]
  CC50: > 50.1 µM
PC-3 [7]; read-out: pTGI (converted)
  TGI: > 50.1 µM
RPMI-8226
  growth at 0.5 µM: 67%
M14
  growth at 50 µM: -19%
SF-268 [8]
  growth at 0.005 µM: 97%
HCT-15
  growth at 0.005 µM: 90%
OVCAR-5 [9]
  growth at 5 µM: 58%
SR
  growth at 0.5 µM: 22%
DU-145
  growth at 0.05 µM: 103%
COLO 205 [10]
  growth at 50 µM: -3%
K562
  Activity: Active
BT-549 [11]
  growth at 0.05 µM: 87%
SK-MEL-5
  growth at 0.05 µM: 93%
A549
  growth at 50 µM: -37%
NCI-H322M [12]
  growth at 0.5 µM: 93%
T47D
  growth at 5 µM: 31%
SF-268 [13]
  growth at 5 µM: 20%
OVCAR-8
  growth at 0.05 µM: 108%
SF-539
  growth at 0.005 µM: 94%
OVCAR-5 [14]
  growth at 50 µM: 10%
HL-60(TB)
  growth at 0.005 µM: 120%
KM12 [15]
  growth at 0.005 µM: 103%
COLO 205 [16]
  growth at 0.5 µM: 60%
SF-295
  growth at 0.005 µM: 90%
UO-31
  growth at 0.005 µM: 94%
